Measured values reported in ChEMBL document CHEMBL1799931, “Synthesis, evaluation and metabolic studies of radiotracers containing a 4-(4-[18F]-fluorobenzyl)piperidin-1-yl moiety for the PET imaging of NR2B NMDA receptors” (Eur J Med Chem, 2011).

Assays:
Mus musculus = assay: Analgesic activity in po dosed mouse assessed as licking behavior measured after 20 to 25 mins by formalin test; format: functional, organism-based
[1] = target: T1, Glutamate NMDA receptor; GRIN1/GRIN2B (Homo sapiens, UniProt Q05586+Q13224); assay: Antagonist activity against NR1a/NR2B receptor transfected in human HEK293 cells assessed as inhibition of NMDA-induced Ca2+ influx; format: functional, cell-based
[2] = target: Glutamate NMDA receptor; GRIN1/GRIN2A (Homo sapiens) (UniProt Q05586+Q12879); assay: Antagonist activity against NR1a/NR2A receptor transfected in human HEK293 cells assessed as inhibition of NMDA-induced Ca2+ influx at 10 uM; format: functional, cell-based
Summary of the method: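 HEK293 cells co-transfected 1:1 with NR1-1a plus NR2A-GFP or NR2B-GFP, D-APV (100 µM) after transfection, used at 24 h. Cells loaded with Fura-2/AM 45 min at 37 °C, then held in HBBSS with glycine, pH 7.45, at room temperature under perfusion. NMDA 100 µM for 30 s; ligands applied 60 s before and during.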

Thymus [3] = assay: Biodistribution in Sprague-Dawley rat thymus at 3.2 to 18.6 MBq, iv after 90 mins by micro PET analysis; format: ADME, organism-based; conditions: in vivo, 1.5 h
Summary of the method: (§1)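 Male Sprague-Dawley rats (235-310 g) under isoflurane got 18F radiotracer (3.2-18.6 MBq) by tail-vein catheter, n = 2. Dynamic microPET scan for 90 min, then ex vivo tissue counting at 90 min post-injection. Values are %ID/g ± SEM.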

Lung [4] = assay: Biodistribution in Sprague-Dawley rat lung at 3.2 to 18.6 MBq, iv after 90 mins by micro PET analysis; format: ADME, organism-based; conditions: in vivo, 1.5 h; summary of the method: as §1
Heart [5] = assay: Biodistribution in Sprague-Dawley rat heart at 3.2 to 18.6 MBq, iv after 90 mins by micro PET analysis; format: ADME, organism-based; conditions: in vivo, 1.5 h; summary of the method: as §1
Pancreas [6] = assay: Biodistribution in Sprague-Dawley rat pancreas at 3.2 to 18.6 MBq, iv after 90 mins by micro PET analysis; format: ADME, organism-based; conditions: in vivo, 1.5 h; summary of the method: as §1
Liver [7] = assay: Biodistribution in Sprague-Dawley rat liver at 3.2 to 18.6 MBq, iv after 90 mins by micro PET analysis; format: ADME, organism-based; conditions: in vivo, 1.5 h; summary of the method: as §1
Spleen [8] = assay: Biodistribution in Sprague-Dawley rat spleen at 3.2 to 18.6 MBq, iv after 90 mins by micro PET analysis; format: ADME, organism-based; conditions: in vivo, 1.5 h; summary of the method: as §1
Kidney [9] = assay: Biodistribution in Sprague-Dawley rat kidney at 3.2 to 18.6 MBq, iv after 90 mins by micro PET analysis; format: ADME, organism-based; conditions: in vivo, 1.5 h; summary of the method: as §1
[10] = Biodistribution in Sprague-Dawley rat urine at 3.2 to 18.6 MBq, iv after 90 mins by micro PET analysis; format: ADME, organism-based; conditions: in vivo, 1.5 h; summary of the method: as §1
Rattus norvegicus [11] = assay: Biodistribution in Sprague-Dawley rat bladder at 3.2 to 18.6 MBq, iv after 90 mins by micro PET analysis; format: ADME, organism-based, Urinary bladder; conditions: in vivo, 1.5 h; summary of the method: as §1
Intestine [12] = assay: Biodistribution in Sprague-Dawley rat intestine at 3.2 to 18.6 MBq, iv after 90 mins by micro PET analysis; format: ADME, organism-based; conditions: in vivo, 1.5 h; summary of the method: as §1
Muscle tissue [13] = assay: Biodistribution in Sprague-Dawley rat muscle at 3.2 to 18.6 MBq, iv after 90 mins by micro PET analysis; format: ADME, organism-based; conditions: in vivo, 1.5 h; summary of the method: as §1
[14] = Biodistribution in Sprague-Dawley rat fat at 3.2 to 18.6 MBq, iv after 90 mins by micro PET analysis; format: ADME, organism-based, Adipose tissue; conditions: in vivo, 1.5 h; summary of the method: as §1
Brain [15] = assay: Biodistribution in Sprague-Dawley rat brain at 3.2 to 18.6 MBq, iv after 90 mins by micro PET analysis; format: ADME, organism-based; conditions: in vivo, 1.5 h; summary of the method: as §1
Bone [16] = assay: Biodistribution in Sprague-Dawley rat bone at 3.2 to 18.6 MBq, iv after 90 mins by micro PET analysis; format: ADME, organism-based, Bone element; conditions: in vivo, 1.5 h; summary of the method: as §1
Rattus norvegicus [17] = assay: Biodistribution in Sprague-Dawley rat cartilage at 3.2 to 18.6 MBq, iv after 90 mins by micro PET analysis; format: ADME, organism-based, Cartilage tissue; conditions: in vivo, 1.5 h; summary of the method: as §1
[18] = Metabolic stability in Sprague-Dawley rat plasma assessed as half life by radio thin layer chromatography analysis; format: ADME, cell-free
Summary of the method: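 Anesthetized male Sprague-Dawley rats (235-330 g) given radiotracer (3.2-15.1 MBq). Femoral arterial blood was sampled over 90 min and plasma gamma-counted. Plasma was diluted with acetonitrile, centrifuged and run on silica radio-TLC with cold reference, giving parent and radiometabolite fractions.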

Rattus norvegicus [19] = assay: Analgesic activity against carrageenan-induced mechanical hyperalgesia in iv dosed rat; format: functional
[20] = Half life in rat plasma; format: ADME, cell-free
[21] = target: T1, Glutamate NMDA receptor; GRIN1/GRIN2B; assay: Displacement of [3H]-Ro-256981 from recombinant NR1/NR2B receptor; format: protein-complex assay
Muscle tissue [22] = assay: Biodistribution in Sprague-Dawley rat muscle at 3.2 to 18.6 MBq, iv after 120 mins by micro PET analysis; format: ADME, organism-based; conditions: in vivo, 2 h
Summary of the method: (§2)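 Male Sprague-Dawley rats (235-310 g) under isoflurane got 18F radiotracer (3.2-18.6 MBq) by tail-vein catheter, n = 3. Dynamic microPET scan for 120 min, then ex vivo tissue counting at 120 min post-injection. Values are %ID/g ± SEM.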

[23] = Biodistribution in Sprague-Dawley rat fat at 3.2 to 18.6 MBq, iv after 120 mins by micro PET analysis; format: ADME, organism-based, Adipose tissue; conditions: in vivo, 2 h; summary of the method: as §2
Brain [24] = assay: Biodistribution in Sprague-Dawley rat brain at 3.2 to 18.6 MBq, iv after 120 mins by micro PET analysis; format: ADME, organism-based; conditions: in vivo, 2 h; summary of the method: as §2
Bone [25] = assay: Biodistribution in Sprague-Dawley rat bone at 3.2 to 18.6 MBq, iv after 120 mins by micro PET analysis; format: ADME, organism-based, Bone element; conditions: in vivo, 2 h; summary of the method: as §2
Thymus [26] = assay: Biodistribution in Sprague-Dawley rat thymus at 3.2 to 18.6 MBq, iv after 120 mins by micro PET analysis; format: ADME, organism-based; conditions: in vivo, 2 h; summary of the method: as §2
Lung [27] = assay: Biodistribution in Sprague-Dawley rat lung at 3.2 to 18.6 MBq, iv after 120 mins by micro PET analysis; format: ADME, organism-based; conditions: in vivo, 2 h; summary of the method: as §2
Heart [28] = assay: Biodistribution in Sprague-Dawley rat heart at 3.2 to 18.6 MBq, iv after 120 mins by micro PET analysis; format: ADME, organism-based; conditions: in vivo, 2 h; summary of the method: as §2
Pancreas [29] = assay: Biodistribution in Sprague-Dawley rat pancreas at 3.2 to 18.6 MBq, iv after 120 mins by micro PET analysis; format: ADME, organism-based; conditions: in vivo, 2 h; summary of the method: as §2
Liver [30] = assay: Biodistribution in Sprague-Dawley rat liver at 3.2 to 18.6 MBq, iv after 120 mins by micro PET analysis; format: ADME, organism-based; conditions: in vivo, 2 h; summary of the method: as §2
Spleen [31] = assay: Biodistribution in Sprague-Dawley rat spleen at 3.2 to 18.6 MBq, iv after 120 mins by micro PET analysis; format: ADME, organism-based; conditions: in vivo, 2 h; summary of the method: as §2
Kidney [32] = assay: Biodistribution in Sprague-Dawley rat kidney at 3.2 to 18.6 MBq, iv after 120 mins by micro PET analysis; format: ADME, organism-based; conditions: in vivo, 2 h; summary of the method: as §2
[33] = Biodistribution in Sprague-Dawley rat urine at 3.2 to 18.6 MBq, iv after 120 mins by micro PET analysis; format: ADME, organism-based; conditions: in vivo, 2 h; summary of the method: as §2
Rattus norvegicus [34] = assay: Biodistribution in Sprague-Dawley rat bladder at 3.2 to 18.6 MBq, iv after 120 mins by micro PET analysis; format: ADME, organism-based, Urinary bladder; conditions: in vivo, 2 h; summary of the method: as §2
Intestine [35] = assay: Biodistribution in Sprague-Dawley rat intestine at 3.2 to 18.6 MBq, iv after 120 mins by micro PET analysis; format: ADME, organism-based; conditions: in vivo, 2 h; summary of the method: as §2
Hippocampus = assay: Biodistribution in Sprague-Dawley rat hippocampus at 3.2 to 18.6 MBq, iv after 120 mins by micro PET analysis; conditions: in vivo, 2 h
Cerebellum = assay: Biodistribution in Sprague-Dawley rat cerebellum at 3.2 to 18.6 MBq, iv after 120 mins by micro PET analysis; conditions: in vivo, 2 h
[36] = Mus musculus, po, read-out: ED50

T1 sequence (Q13224 whole entry, other chains not shown): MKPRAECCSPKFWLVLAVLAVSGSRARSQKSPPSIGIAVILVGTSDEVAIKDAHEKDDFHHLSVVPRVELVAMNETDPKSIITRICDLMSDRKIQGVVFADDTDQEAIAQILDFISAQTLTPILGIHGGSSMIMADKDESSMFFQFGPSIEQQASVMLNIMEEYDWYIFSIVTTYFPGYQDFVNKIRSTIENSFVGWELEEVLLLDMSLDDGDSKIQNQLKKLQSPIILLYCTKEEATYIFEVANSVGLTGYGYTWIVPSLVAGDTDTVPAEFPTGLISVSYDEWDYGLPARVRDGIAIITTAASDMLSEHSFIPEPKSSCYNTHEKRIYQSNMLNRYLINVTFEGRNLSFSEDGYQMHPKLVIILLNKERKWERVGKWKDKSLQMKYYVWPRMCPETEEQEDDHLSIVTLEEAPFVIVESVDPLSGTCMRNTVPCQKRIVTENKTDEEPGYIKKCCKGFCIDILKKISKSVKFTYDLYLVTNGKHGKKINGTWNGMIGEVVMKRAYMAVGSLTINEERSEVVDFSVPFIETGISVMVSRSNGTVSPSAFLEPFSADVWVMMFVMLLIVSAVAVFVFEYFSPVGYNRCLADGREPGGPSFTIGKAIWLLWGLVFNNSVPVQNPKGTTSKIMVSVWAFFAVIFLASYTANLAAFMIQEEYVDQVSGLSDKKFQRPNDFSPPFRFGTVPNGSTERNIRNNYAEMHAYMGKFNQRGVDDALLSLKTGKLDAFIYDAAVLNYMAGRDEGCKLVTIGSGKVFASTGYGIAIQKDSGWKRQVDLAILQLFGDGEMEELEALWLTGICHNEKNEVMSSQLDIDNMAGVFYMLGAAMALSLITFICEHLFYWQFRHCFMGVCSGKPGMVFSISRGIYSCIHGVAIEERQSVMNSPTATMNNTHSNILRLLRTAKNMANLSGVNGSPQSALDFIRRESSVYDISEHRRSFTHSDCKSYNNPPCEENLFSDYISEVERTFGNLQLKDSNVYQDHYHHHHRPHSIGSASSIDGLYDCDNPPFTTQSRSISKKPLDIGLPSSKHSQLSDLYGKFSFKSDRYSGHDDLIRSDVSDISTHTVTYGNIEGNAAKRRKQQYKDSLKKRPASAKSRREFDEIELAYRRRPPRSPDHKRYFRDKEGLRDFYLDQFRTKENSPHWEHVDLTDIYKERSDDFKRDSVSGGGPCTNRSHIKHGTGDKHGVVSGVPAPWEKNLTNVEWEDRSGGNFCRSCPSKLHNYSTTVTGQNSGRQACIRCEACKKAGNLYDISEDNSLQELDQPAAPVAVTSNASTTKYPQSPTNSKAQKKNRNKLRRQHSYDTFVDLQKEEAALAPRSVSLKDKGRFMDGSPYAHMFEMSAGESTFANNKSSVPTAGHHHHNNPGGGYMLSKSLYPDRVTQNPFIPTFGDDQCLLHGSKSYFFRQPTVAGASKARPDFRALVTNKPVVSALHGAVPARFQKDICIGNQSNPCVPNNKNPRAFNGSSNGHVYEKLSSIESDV

Cc1ccc(CC2CCN(C(=O)C(=O)Nc3ccc4c(c3)CC(=O)N4)CC2)cc1
ED50 (Mus musculus): 0.5 mg/kg

O=C1Cc2cc(NC(=O)C(=O)N3CCC(Cc4ccc(F)cc4)CC3)ccc2N1
IC50 [1]: 830 nM | inhibition [2]: 14.5%

CC(C(O)c1ccc(O)cc1)N1CCC(Cc2ccccc2)CC1 (stereo unspecified)
inhibition [2]: 22.3%

[18F]c1ccc(CC2CCNCC2)cc1
Drug uptake (Thymus [3]): 0.187 % ID/g | Drug uptake (Lung [4]): 0.507 % ID/g | Drug uptake (Heart [5]): 0.135 % ID/g | Drug uptake (Pancreas [6]): 0.285 % ID/g | Drug uptake (Liver [7]): 2.307 % ID/g | Drug uptake (Spleen [8]): 0.322 % ID/g | Drug uptake (Kidney [9]): 1.206 % ID/g | Drug uptake [10]: 10.125 % ID/g | Drug uptake (Rattus norvegicus [11]): 0.542 % ID/g | Drug uptake (Intestine [12]): 0.902 % ID/g | Drug uptake (Muscle tissue [13]): 0.145 % ID/g | Drug uptake [14]: 0.052 % ID/g | Drug uptake (Brain [15]): 0.395 % ID/g | Drug uptake (Bone [16]): 0.75 % ID/g | Drug uptake (Rattus norvegicus [17]): 2.312 % ID/g | half-life [18]: 10 min

Oc1ccc2nc(CN3CCC(Cc4ccccc4)CC3)[nH]c2c1
ED50 (Rattus norvegicus [19]): 3.3 mg/kg | half-life [20]: > 480 min | IC50 [1]: 209 nM

O=C(Nc1ccc2nc(O)oc2c1)C(=O)N1CCC(Cc2ccccc2)CC1
ED50 (Mus musculus; [36]): 0.5 mg/kg | IC50 [21]: 4 nM

O=C(Nc1ccc2[nH]c(=O)sc2c1)C(=O)N1CCC(Cc2ccc(F)cc2)CC1
IC50 [1]: 840 nM | inhibition [2]: 13.2%

Oc1ccc2[nH]c(CN3CCC(Cc4ccc([18F])cc4)CC3)nc2c1
Drug uptake (Muscle tissue [22]): 0.044 % ID/g | Drug uptake [23]: 0.098 % ID/g | Drug uptake (Brain [24]): 0.035 % ID/g | Drug uptake (Bone [25]): 1.576 % ID/g | Drug uptake (Thymus [26]): 0.225 % ID/g | half-life [18]: 35 min | Drug uptake (Lung [27]): 0.445 % ID/g | Drug uptake (Heart [28]): 0.068 % ID/g | Drug uptake (Pancreas [29]): 0.391 % ID/g | Drug uptake (Liver [30]): 2.255 % ID/g | Drug uptake (Spleen [31]): 0.305 % ID/g | Drug uptake (Kidney [32]): 0.384 % ID/g | Drug uptake [33]: 1.327 % ID/g | Drug uptake (Rattus norvegicus [34]): 0.373 % ID/g | Drug uptake (Intestine [35]): 0.188 % ID/g | Drug uptake (Hippocampus): 0.037 % ID/g | Drug uptake (Cerebellum): 0.035 % ID/g

O=C(Nc1ccc2[nH]c(O)nc2c1)C(=O)N1CCC(Cc2ccc(F)cc2)CC1
ED50 (Mus musculus; [36]): 0.5 mg/kg | IC50 [21]: 5 nM
